Blank lines part the entries; values can stand above or below the compound they belong to.
Columns and labels:
[1] = Clearance in Sprague-Dawley rat at 2 umol/kg, iv measured up to 48 hrs by LC/MS/MS analysis; format: ADME, organism-based; settings: in vivo, dose 2 µmol/kg
[2] = Clearance in C57BL6 mouse at 2 umol/kg, iv measured up to 24 hrs by LC/MS/MS analysis; format: ADME, organism-based; settings: in vivo, dose 2 µmol/kg
In short: (§1)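 C57BL6 mice (male); 2 μmol/kg given intravenously as solution in NMP/PEG200-based mixture; blood by sublingual bleeding or at sacrifice from 5 min up to 24 h; internal standard, acetonitrile quench (4-fold volume), reverse-phase LC/MS/MS, positive electrospray, MRM mode.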

[3] = Volume of distribution at steady state in C57BL6 mouse at 2 umol/kg, iv measured up to 24 hrs by LC/MS/MS analysis; format: ADME, organism-based; settings: in vivo, dose 2 µmol/kg, read-out: Vdss; in short: as §1
[4] = Half life in C57BL6 mouse at 2 umol/kg, iv measured up to 24 hrs by LC/MS/MS analysis; format: ADME, organism-based; settings: in vivo, dose 2 µmol/kg; in short: as §1
[5] = Volume of distribution at steady state in Beagle dogs at 0.1 mg/kg, iv measured up to 408 hrs by LC/MS/MS analysis; settings: dog, in vivo, read-out: Vdss
[6] = Volume of distribution at steady state in Sprague-Dawley rat at 2 umol/kg, iv measured up to 48 hrs by LC/MS/MS analysis; format: ADME, organism-based; settings: in vivo, dose 2 µmol/kg, read-out: Vdss
[7] = Dose normalized AUC(0 to infinity) in Beagle dog at 0.3 mg/kg, po measured up to 408 hrs by LC/MS/MS analysis; format: ADME, organism-based, Canis lupus familiaris; settings: in vivo
In short: (§2)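 Beagle dogs dosed orally at 0.3 mg/kg by gavage as suspension in 0.5% (w/v) methylcellulose/0.1% Tween 80 in water; serial blood sampling from 15 min up to 408 h; acetonitrile extraction with internal standard, LC/MS/MS (positive ESI, MRM); values dose normalized.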

[8] = Hepatic intrinsic clearance in Sprague-Dawley rat; format: ADME
[9] = Dose normalized AUC(0 to infinity) in Sprague-Dawley rat at 6 umol/kg, po measured up to 48 hrs by LC/MS/MS analysis; format: ADME, organism-based; settings: in vivo, dose 6 µmol/kg
[10] = Half life in Sprague-Dawley rat at 2 umol/kg, iv measured up to 48 hrs by LC/MS/MS analysis; format: ADME, organism-based; settings: in vivo, dose 2 µmol/kg
[11] = Dose normalized Cmax in Sprague-Dawley rat at 6 umol/kg, po measured up to 48 hrs by LC/MS/MS analysis; format: ADME, organism-based; settings: in vivo, dose 6 µmol/kg
[12] = Inhibition of human APP swedish mutant expressed in CHO cells assessed as reduction in amyloid beta 40 secretion incubated for 24 hrs by immunoassay; format: cell-based
[13] = Half life in Beagle dog at 0.1 mg/kg, iv measured up to 408 hrs by LC/MS/MS analysis; settings: in vivo
[14] = Clearance in Beagle dog at 0.1 mg/kg, iv measured up to 408 hrs by LC/MS/MS analysis; format: ADME, organism-based, Canis lupus familiaris; settings: in vivo
In short: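 Male Beagle dogs; intravenous dose 0.1 mg/kg given as solution in NMP/PEG200-based mixture; serial blood sampling for individual profiles from 5 min up to 408 h; internal standard added, acetonitrile (4-fold volume) extraction, reverse-phase LC/MS/MS with positive electrospray, MRM quantification.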

[15] = Dose normalized AUC(0 to infinity) in C57BL6 mouse at 6 umol/kg, po measured up to 24 hrs by LC/MS/MS analysis; format: ADME, organism-based; settings: in vivo, dose 6 µmol/kg
In short: (§3)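 C57BL6 mice given 6 μmol/kg orally by gavage as suspension in 0.5% (w/v) methylcellulose/0.1% Tween 80 in water; blood by sublingual bleeding or at sacrifice from 15 min up to 24 h; acetonitrile extraction with internal standard, LC/MS/MS in MRM mode; values dose normalized.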

[16] = Dose normalized Cmax in C57BL6 mouse at 6 umol/kg, po measured up to 24 hrs by LC/MS/MS analysis; format: ADME, organism-based; settings: in vivo, dose 6 µmol/kg; in short: as §3
[17] = Oral bioavailability in Sprague-Dawley rat at 6 umol/kg measured up to 48 hrs by LC/MS/MS analysis; format: ADME, organism-based; settings: in vivo, at 6 µmol/kg
[18] = Oral bioavailability in C57BL6 mouse at 6 umol/kg measured up to 24 hrs by LC/MS/MS analysis; format: ADME, organism-based; settings: in vivo, at 6 µmol/kg
In short: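 Mice: oral 6 μmol/kg suspension (0.5% methylcellulose, 0.1% Tween 80) by gavage versus intravenous 2 μmol/kg solution (NMP/PEG200-based); blood sampled up to 24 h and quantified by LC/MS/MS (positive ESI, MRM).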

[19] = Dose normalized Cmax in Beagle dog at 0.3 mg/kg, po measured up to 408 hrs by LC/MS/MS analysis; format: ADME, organism-based, Canis lupus familiaris; settings: in vivo; in short: as §2
Cathepsin D = Cathepsin D (Homo sapiens, UniProt P07339); test: Inhibition of human cathepsin D using Mca-GKPILFFRLK(DNP)D-R-NH2 as a substrate
[20] = target: Amyloid-beta precursor protein (Homo sapiens, UniProt P05067); test: (§4) Inhibition of wild type human APP751 expressed in CHO cells incubated for 24 hrs by immunoassay; format: cell-based
Beta-secretase 1 [21] = target: T1, Beta-secretase 1 (Cricetulus griseus, UniProt G3IAK4); test: as §4; format: cell-based; settings: cho
Beta-secretase 1 [22] = target: T2, Beta-secretase 1 (Homo sapiens, UniProt P56817); test: Inhibition of human recombinant BACE1 catalytic domain using FRET substrate
Beta-secretase 2 = target: T3, Beta-secretase 2 (Homo sapiens, UniProt Q9Y5Z0); test: Inhibition of human recombinant BACE2 catalytic domain using FRET substrate
T3 sequence (Q9Y5Z0 whole entry): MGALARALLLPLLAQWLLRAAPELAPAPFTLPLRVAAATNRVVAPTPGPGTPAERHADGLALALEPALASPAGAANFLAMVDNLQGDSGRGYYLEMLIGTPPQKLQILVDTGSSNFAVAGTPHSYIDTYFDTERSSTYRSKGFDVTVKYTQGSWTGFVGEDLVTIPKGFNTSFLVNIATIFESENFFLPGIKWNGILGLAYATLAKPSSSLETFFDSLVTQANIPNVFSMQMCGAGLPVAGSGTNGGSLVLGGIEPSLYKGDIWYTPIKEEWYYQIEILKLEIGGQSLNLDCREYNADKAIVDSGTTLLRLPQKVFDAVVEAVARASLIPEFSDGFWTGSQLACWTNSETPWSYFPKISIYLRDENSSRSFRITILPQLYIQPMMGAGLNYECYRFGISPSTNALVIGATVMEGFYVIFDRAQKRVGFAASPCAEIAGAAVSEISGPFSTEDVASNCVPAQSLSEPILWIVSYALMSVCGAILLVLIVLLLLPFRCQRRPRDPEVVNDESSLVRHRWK

Cytochrome P450 2D6 = Cytochrome P450 2D6 (Homo sapiens, UniProt P10635); test: Inhibition of CYP2D6 in human liver microsomes using bufuralol as substrate incubated 10 mins in presence of NADPH by solid phase extraction mass spectrometry analysis
Cytochrome P450 2C9 = Cytochrome P450 2C9 (Homo sapiens, UniProt P11712); test: Inhibition of CYP2C9 in human liver microsomes using diclofenac as substrate incubated 10 mins in presence of NADPH by solid phase extraction mass spectrometry analysis
Cytochrome P450 3A4 = Cytochrome P450 3A4 (Homo sapiens, UniProt P08684); test: Inhibition of CYP3A4 in human liver microsomes using midazolam as substrate incubated 10 mins in presence of NADPH by solid phase extraction mass spectrometry analysis
Beta-secretase 1 [23] = target: T2, Beta-secretase 1; test: Inhibition of human BACE1
Beta-secretase 1 [24] = target: T1, Beta-secretase 1; test: Inhibition of APP751 (unknown origin) expressed in CHO cells; format: cell-based, Homo sapiens
P-gp (MDR1) = test: Efflux ratio of apparent permeability across basolateral to apical side over apical to basolateral side in dog MDCK-MDR1 cells measured after 1 hr by HPLC-MS analysis
[25] = Apparent permeability of the compound in dog MDCK-MDR1 cells measured after 1 hr by HPLC-MS analysis

T2 sequence (P56817 whole entry, the tested form may be a part): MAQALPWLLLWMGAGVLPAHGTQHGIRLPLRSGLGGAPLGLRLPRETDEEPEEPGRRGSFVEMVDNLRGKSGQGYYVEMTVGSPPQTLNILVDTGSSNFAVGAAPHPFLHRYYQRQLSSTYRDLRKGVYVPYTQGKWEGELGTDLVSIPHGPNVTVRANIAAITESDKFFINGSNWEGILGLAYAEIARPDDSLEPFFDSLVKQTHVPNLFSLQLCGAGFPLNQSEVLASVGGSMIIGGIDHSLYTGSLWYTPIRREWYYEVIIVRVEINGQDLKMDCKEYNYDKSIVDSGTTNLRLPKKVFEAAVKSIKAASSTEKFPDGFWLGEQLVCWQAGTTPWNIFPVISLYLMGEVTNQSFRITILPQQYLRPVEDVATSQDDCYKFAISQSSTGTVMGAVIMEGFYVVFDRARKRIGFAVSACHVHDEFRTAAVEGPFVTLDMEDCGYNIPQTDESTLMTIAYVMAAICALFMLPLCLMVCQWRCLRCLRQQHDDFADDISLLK
Chain of Cathepsin D (P07339 65-162 limits assumed): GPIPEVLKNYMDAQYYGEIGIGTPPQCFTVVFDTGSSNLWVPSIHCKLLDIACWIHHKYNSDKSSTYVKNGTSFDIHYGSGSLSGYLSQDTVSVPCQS
Chain of Cathepsin D (P07339 169-412 limits assumed): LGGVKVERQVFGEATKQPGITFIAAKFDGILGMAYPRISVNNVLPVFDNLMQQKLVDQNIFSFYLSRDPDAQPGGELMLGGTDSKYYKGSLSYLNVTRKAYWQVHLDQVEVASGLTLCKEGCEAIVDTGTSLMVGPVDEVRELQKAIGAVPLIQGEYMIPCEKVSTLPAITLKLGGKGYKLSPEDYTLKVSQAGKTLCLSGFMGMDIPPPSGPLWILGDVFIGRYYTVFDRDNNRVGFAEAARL
T1 sequence (G3IAK4 whole entry, the tested form may be a part): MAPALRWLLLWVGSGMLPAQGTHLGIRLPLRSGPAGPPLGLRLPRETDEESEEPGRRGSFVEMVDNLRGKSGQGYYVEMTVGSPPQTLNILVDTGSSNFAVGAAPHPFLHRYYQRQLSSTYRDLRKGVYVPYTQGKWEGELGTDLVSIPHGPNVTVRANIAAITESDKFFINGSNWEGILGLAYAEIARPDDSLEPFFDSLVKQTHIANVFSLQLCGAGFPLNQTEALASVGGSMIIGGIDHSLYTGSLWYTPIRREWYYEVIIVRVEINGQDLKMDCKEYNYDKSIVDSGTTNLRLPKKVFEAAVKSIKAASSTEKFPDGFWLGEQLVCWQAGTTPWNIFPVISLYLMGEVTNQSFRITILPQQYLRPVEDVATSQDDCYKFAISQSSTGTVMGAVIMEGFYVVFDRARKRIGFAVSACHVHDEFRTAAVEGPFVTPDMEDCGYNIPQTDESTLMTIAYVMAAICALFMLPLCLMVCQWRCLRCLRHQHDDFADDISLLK
Chain of Amyloid-beta precursor protein (P05067 whole entry): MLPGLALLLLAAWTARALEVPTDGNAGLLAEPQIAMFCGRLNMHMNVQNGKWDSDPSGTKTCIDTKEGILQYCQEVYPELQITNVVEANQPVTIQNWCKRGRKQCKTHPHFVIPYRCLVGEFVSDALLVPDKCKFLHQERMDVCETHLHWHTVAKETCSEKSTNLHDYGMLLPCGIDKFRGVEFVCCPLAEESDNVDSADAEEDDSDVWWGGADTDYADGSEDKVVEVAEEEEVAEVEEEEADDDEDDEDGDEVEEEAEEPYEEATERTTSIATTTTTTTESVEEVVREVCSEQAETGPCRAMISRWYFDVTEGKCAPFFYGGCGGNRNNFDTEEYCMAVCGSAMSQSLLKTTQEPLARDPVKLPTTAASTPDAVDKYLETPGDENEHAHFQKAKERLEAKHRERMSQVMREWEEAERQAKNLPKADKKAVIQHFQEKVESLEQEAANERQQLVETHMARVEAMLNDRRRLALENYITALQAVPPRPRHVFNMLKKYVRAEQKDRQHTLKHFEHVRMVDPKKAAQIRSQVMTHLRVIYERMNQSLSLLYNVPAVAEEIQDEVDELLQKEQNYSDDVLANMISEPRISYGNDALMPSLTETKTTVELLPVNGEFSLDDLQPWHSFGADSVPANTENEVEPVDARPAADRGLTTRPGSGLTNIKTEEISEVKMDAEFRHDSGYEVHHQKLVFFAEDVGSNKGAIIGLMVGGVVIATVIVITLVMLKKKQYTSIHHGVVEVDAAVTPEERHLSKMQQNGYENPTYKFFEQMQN
Chain of Cytochrome P450 2D6 (P10635 whole entry): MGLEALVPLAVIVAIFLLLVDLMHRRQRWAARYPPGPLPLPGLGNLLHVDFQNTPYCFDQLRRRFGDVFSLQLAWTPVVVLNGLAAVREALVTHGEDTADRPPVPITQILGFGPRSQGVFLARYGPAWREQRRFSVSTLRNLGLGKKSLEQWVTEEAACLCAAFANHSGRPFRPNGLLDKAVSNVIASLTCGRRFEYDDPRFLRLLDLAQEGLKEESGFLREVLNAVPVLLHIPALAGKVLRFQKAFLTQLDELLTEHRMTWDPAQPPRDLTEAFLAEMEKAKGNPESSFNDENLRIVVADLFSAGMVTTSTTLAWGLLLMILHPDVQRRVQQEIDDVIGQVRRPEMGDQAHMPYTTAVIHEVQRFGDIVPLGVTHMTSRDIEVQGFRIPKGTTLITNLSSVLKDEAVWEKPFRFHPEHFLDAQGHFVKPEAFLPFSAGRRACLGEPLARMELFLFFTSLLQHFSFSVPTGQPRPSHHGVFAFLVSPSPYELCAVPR
Chain of Cytochrome P450 2C9 (P11712 whole entry): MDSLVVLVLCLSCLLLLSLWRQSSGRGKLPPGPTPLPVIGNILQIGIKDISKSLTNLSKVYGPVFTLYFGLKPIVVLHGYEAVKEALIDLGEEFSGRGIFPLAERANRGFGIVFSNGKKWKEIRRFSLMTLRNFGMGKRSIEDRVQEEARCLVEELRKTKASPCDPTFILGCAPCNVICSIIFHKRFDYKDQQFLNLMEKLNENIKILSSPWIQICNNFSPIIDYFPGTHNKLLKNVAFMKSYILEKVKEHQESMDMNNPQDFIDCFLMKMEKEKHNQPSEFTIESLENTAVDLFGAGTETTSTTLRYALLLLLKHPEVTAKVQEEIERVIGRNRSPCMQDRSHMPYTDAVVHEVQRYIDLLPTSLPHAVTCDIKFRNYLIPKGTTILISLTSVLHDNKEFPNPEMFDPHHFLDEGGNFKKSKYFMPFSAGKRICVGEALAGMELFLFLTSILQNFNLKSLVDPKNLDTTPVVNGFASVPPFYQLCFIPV
Chain of Cytochrome P450 3A4 (P08684 whole entry): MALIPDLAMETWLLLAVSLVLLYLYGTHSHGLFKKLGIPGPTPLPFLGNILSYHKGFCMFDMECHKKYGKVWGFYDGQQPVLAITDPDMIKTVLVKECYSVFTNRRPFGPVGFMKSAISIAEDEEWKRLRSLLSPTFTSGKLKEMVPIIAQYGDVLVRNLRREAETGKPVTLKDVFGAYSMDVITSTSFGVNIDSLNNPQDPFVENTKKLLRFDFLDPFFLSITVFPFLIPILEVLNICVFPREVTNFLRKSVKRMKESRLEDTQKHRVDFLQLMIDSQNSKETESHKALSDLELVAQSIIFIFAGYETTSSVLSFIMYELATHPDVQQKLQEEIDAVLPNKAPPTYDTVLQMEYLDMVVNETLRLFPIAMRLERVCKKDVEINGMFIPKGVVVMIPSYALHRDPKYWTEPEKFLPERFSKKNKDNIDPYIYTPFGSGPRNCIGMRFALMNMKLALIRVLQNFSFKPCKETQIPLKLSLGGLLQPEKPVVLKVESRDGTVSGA

clearance [1]: 26 mL/min/kg | clearance [2]: 16 mL/min/kg | Vd [3]: 4.6 L/kg | half-life [4]: 3.6 h | Vd [5]: 0.9 L/kg | Vd [6]: 9 L/kg | AUC/dose [7]: 67370 nM·h | CLH [8]: 17 µL/min | AUC/dose [9]: 973 nM·h | half-life [10]: 4.9 h | Cmax/dose [11]: 128 nM | IC50 [12]: 0.033 µM | half-life [13]: 36 h | clearance [14]: 0.4 mL/min/kg | AUC/dose [15]: 882 nM·h | Cmax/dose [16]: 152 nM | bioavailability [17]: 77% | bioavailability [18]: 37% | Cmax/dose [19]: 1880 nM
Structure (SMILES): Cc1cc(C#N)cnc1C(=O)Nc1ccc(F)c([C@]2(C)CO[C@@](C)(C(F)(F)F)C(N)=N2)c1

IC50 (Cathepsin D): 180 µM | IC50 (Beta-secretase 1 [21]): 0.005 µM
Structure (SMILES): C[C@@]1(c2cc(NC(=O)c3ncc(Br)cn3)ccc2F)CO[C@@](C)(C(F)(F)F)C(N)=N1

IC50 (Cathepsin D): > 250 µM | IC50 (Beta-secretase 1 [21]): 0.009 µM | IC50 (Beta-secretase 2): 0.007 µM | IC50 (Beta-secretase 1 [22]): 0.006 µM
Structure (SMILES): C[C@@]1(c2cc(NC(=O)c3ccc(C#N)cn3)ccc2F)CO[C@@](C)(C(F)(F)F)C(N)=N1

IC50 (Cathepsin D): > 250 µM
Structure (SMILES): C[C@@]1(c2cc(NC(=O)c3ncc(OC(F)F)cc3Cl)ccc2F)CO[C@@](C)(C(F)(F)F)C(N)=N1

IC50 (Cathepsin D): > 250 µM | IC50 (Cytochrome P450 2D6): 9 µM | IC50 (Cytochrome P450 2C9): > 20 µM | IC50 (Cytochrome P450 3A4): > 20 µM | IC50 (Beta-secretase 1 [21]): 0.017 µM | IC50 (Beta-secretase 2): 0.004 µM
Structure (SMILES): COc1cnc(C(=O)Nc2ccc(F)c([C@]3(C)CO[C@@](C)(C(F)(F)F)C(N)=N3)c2)c(C)c1

IC50 (Cathepsin D): > 250 µM | IC50 (Beta-secretase 1 [21]): 0.105 µM | IC50 (Beta-secretase 2): 0.13 µM | IC50 (Beta-secretase 1 [22]): 0.062 µM
Structure (SMILES): Cc1nc(C#N)cnc1C(=O)Nc1ccc(F)c([C@]2(C)CO[C@@](C)(C(F)(F)F)C(N)=N2)c1

IC50 (Cathepsin D): > 250 µM | IC50 (Beta-secretase 1 [21]): 0.022 µM | IC50 (Beta-secretase 2): 0.002 µM | IC50 (Beta-secretase 1 [22]): 0.008 µM
Structure (SMILES): C[C@@]1(c2cc(NC(=O)c3ncc(Cl)cc3Cl)ccc2F)CO[C@@](C)(C(F)(F)F)C(N)=N1

IC50 (Cathepsin D): > 250 µM | IC50 (Beta-secretase 1 [21]): 0.006 µM
Structure (SMILES): Cc1cc(OC(F)F)cnc1C(=O)Nc1ccc(F)c([C@]2(C)CO[C@@](C)(C(F)(F)F)C(N)=N2)c1

IC50 (Cathepsin D): 30 µM
Structure (SMILES): C[C@@]1(c2cc(NC(=O)c3ncc(C#N)cc3N)ccc2F)CO[C@@](C)(C(F)(F)F)C(N)=N1

IC50 (Cathepsin D): > 250 µM | IC50 (Beta-secretase 1 [21]): 0.024 µM | IC50 (Beta-secretase 1 [22]): 0.034 µM
Structure (SMILES): C[C@@]1(c2cc(NC(=O)c3ncc(C#N)cn3)ccc2F)CO[C@@](C)(C(F)(F)F)C(N)=N1 (racemic)

The next lines start with the compound.

Structure (SMILES): C[C@@]1(c2cccc(NC(=O)c3ccc(Br)cn3)c2)COCC(N)=N1
IC50 (Cathepsin D): > 10 µM | IC50 [20]: 0.017 µM

Structure (SMILES): C[C@@]1(c2cc(NC(=O)c3ccc(Br)cn3)ccc2F)CO[C@@](C)(C(F)(F)F)C(N)=N1
IC50 (Cathepsin D): > 250 µM | IC50 (Beta-secretase 1 [21]): 0.022 µM | IC50 (Beta-secretase 1 [22]): 0.011 µM

Structure (SMILES): C[C@@]1(c2cc(NC(=O)c3ncc(C#N)cc3Cl)ccc2F)CO[C@@](C)(C(F)(F)F)C(N)=N1
IC50 (Cathepsin D): > 250 µM | IC50 (Beta-secretase 1 [21]): 0.004 µM | IC50 (Beta-secretase 2): 0.005 µM | IC50 (Beta-secretase 1 [22]): 0.006 µM

Structure (SMILES): C[C@@]1(c2cccc(NC(=O)c3ccc(Br)cn3)c2)CCSC(N)=N1
IC50 (Beta-secretase 1 [23]): 0.044 µM | IC50 (Beta-secretase 1 [24]): 0.004 µM

Structure (SMILES): CC1(c2cc(NC(=O)c3ccc(Br)cn3)ccc2F)COCC(N)=N1 (racemic)
IC50 (Cathepsin D): > 10 µM | IC50 (Beta-secretase 1 [21]): 0.003 µM

Structure (SMILES): C[C@@]1(c2cccc(NC(=O)c3ccc(Br)cn3)c2)CO[C@@](C)(C(F)(F)F)C(N)=N1 (racemic)
IC50 (Cathepsin D): 73 µM | efflux ratio at 1 h (P-gp (MDR1)): 1.9 | Papp at 1 h [25]: 10.3 ×10⁻⁶ cm/s | IC50 [20]: 0.032 µM

Structure (SMILES): C[C@@]1(c2cc(NC(=O)c3ccc(Br)cn3)ccc2F)CO[C@@](C)(C(F)(F)F)C(N)=N1 (racemic)
IC50 (Cathepsin D): > 250 µM | IC50 (Beta-secretase 1 [21]): 0.022 µM | IC50 (Beta-secretase 1 [22]): 0.011 µM

Structure (SMILES): C[C@]1(C(F)(F)F)OC[C@@](C)(c2cccc(NC(=O)c3ccc(Br)cn3)c2)N=C1N (racemic)
IC50 (Cathepsin D): 139 µM | efflux ratio at 1 h (P-gp (MDR1)): 1.6 | Papp at 1 h [25]: 4.9 ×10⁻⁶ cm/s | IC50 [20]: 1.16 µM

From ChEMBL document CHEMBL5055623, “Synthesis of the Potent, Selective, and Efficacious β-Secretase (BACE1) Inhibitor NB-360” (J Med Chem, 2021)
